Experimental findings from ChEMBL document CHEMBL1148339, “Synthesis, structure-activity relationships, and drug resistance of beta-d-3'-fluoro-2',3'-unsaturated nucleosides as anti-HIV Agents” (J Med Chem, 2004) are described below.

The target of the experiment is T1, Adenosine deaminase (Bos taurus) (UniProt P56658).
T1 sequence (whole entry): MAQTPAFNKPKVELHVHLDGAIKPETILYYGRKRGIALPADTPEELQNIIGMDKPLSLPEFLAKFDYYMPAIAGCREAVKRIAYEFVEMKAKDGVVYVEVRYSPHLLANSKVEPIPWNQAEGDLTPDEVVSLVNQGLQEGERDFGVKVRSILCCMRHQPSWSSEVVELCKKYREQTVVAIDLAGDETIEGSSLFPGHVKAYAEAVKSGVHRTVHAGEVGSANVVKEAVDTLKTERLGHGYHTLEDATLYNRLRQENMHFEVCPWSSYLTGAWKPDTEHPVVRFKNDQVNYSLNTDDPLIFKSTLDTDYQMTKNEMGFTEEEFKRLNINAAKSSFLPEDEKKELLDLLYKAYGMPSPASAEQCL
Nature of the experiment: Kcat/KM of compound against adenosine deaminase (ADA) was determined. In short, it runs like this:
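Deamination by calf intestinal mucosa adenosine deaminase (0.15 units, MW 33 000, in 2 mL) in phosphate buffer pH 7.4 at 25 °C, substrate 15–100 μM, monitored by UV at 265 nm. Initial rates from graphical fitting of concentration vs time; Vmax and KM from Lineweaver–Burk plot, kcat calculated from enzyme amount.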

The compound `Nc1ncnc2c1ncn2[C@@H]1O[C@H](CO)[C@@H](O)[C@H]1O` registered a k cat/Km of 3.1e+06 M⁻¹ s⁻¹.
